NPY-Y2 PAM-ag – human NPY-Y2 potentiation or agonism, primary screen. 220,000 tested, 0.45% active. cells expressing NPY-Y2, potentiator/agonist read-out. activation, % at 3.6 µM. AID 1359; in the data active = activation above about 27%;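 note: cells stimulated with NPY near EC25 plus isoproterenol at EC100; 0% = vehicle plus submaximal agonist and 100% = vehicle plus saturating agonist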
Target sequence (P49146 whole entry, looked up): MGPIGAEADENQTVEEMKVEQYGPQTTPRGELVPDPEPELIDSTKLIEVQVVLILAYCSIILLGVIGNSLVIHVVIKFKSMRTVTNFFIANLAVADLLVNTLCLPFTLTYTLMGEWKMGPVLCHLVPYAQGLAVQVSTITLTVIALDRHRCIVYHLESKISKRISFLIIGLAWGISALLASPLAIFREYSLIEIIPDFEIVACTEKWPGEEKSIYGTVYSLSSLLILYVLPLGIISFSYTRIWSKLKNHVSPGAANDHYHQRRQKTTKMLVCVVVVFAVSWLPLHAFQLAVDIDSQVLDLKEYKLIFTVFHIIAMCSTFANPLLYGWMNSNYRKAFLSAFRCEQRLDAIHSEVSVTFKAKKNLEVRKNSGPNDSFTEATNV
NPY Y2 blocker – blocks the human neuropeptide Y Y2 receptor; inhibition, % at 2.7 µM; 140,000 tested, 0.99% active; NPY-Y2 expressing cells, antagonist mode; P49146; in the data active = inhibition above about 17%;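 note: 0% = vehicle with agonist challenge and 100% = reference antagonist with challenge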
PGE2 EP2 inh – inhibitors of human EP2 prostaglandin E2 receptor; P43116; C6 glioma cells expressing human EP2, cAMP TR-FRET; cells stimulated with saturating PGE2; inhibition, % at 25 µM; 260,000 tested, 0.52% active; AID 1422;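 active = percent inhibition above 40 after rounding to a whole number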;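 note: rat C6 glioma host cells with rolipram phosphodiesterase inhibitor present; the protocol text gives 20 µM as final concentration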
Target sequence (P43116 whole entry, looked up): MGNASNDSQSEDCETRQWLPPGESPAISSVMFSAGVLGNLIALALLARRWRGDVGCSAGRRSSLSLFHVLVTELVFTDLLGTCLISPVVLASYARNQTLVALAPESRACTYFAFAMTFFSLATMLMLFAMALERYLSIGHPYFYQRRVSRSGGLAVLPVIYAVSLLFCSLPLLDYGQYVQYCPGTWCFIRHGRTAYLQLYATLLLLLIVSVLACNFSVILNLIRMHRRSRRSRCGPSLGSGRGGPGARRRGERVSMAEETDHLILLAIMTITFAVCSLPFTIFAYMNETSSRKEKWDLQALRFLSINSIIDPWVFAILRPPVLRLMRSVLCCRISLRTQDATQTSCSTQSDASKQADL
NPY-Y1 antag – antagonists of human neuropeptide Y receptor Y1 | AID 1040 | inhibition, % at 3.6 µM | 200,000 tested, 1% active | HEK293-CNG Y1 cells, membrane potential fluorescence; NPY at EC95, then isoproterenol | P25929;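 active = inhibition above the campaign mean inhibition of all tested compounds plus 3 SD, cut at about 20% in these data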;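 note: 0% = DMSO wells given NPY plus isoproterenol and 100% = isoproterenol alone without NPY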
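Material: HEK293 cells with Y1 receptor plus CNG channel; times: compound incubation 1 h at room temperature, readout 45 min post-stimulation; signal: fluorescence, membrane potential probe; read-out basis: fluorescence ratio normalized to % inhibition between controls; benchmarks: full-block control isoproterenol-only wells, zero-block control NPY plus isoproterenol wells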
NPY-Y1 PAM-ag – potentiates or activates human NPY-Y1 receptor. AID 1304. P25929. 220,000 tested, 0.37% active. activation, % at 3.6 µM. NPY-Y1 expressing cells, potentiator/agonist activation; in the data active = activation above about 33%, passing the limit was not always enough;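 note: cells stimulated with NPY at EC10 then isoproterenol at EC100; 0% = low agonist plus stimulus and 100% = saturating agonist plus stimulus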
EP2 modulator – modulates human prostaglandin E2 receptor EP2 signaling | 260,000 tested, 0.83% active | EP2-expressing cells, cAMP HTRF FRET, PGE2 co-stimulation | P43116 | induction, % at 25 µM;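 active = compounds whose cAMP rise, as percent of the full-agonist control response, exceeds 60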;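 note: rat C6 glioma line stably carrying human EP2 under a CMV promoter; the protocol text gives 20 µM as final concentration; 100% = response of wells given 1 µM PGE2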
* marks the source's active call; other numbers are inactive results; . = not tested or not shown; ! = a repeat was not active. An excerpt weighted towards active compounds, which were near 2.8% of everything screened.

SMILES | NPY-Y2 PAM-ag | NPY Y2 blocker | PGE2 EP2 inh | NPY-Y1 antag | NPY-Y1 PAM-ag | EP2 modulator
Nc1c2ccccc2nc2ccccc12 | 51.4* | . | 6.5 | . | 63.5* | -11.2
Cc1cccc(-n2c(-c3ccco3)nn(CC(=O)NC3CCCC3)c2=O)n1 | . | . | 3.6 | . | . | -0.7
Cc1ccc(C(=O)O)cc1NC(=S)NC(=O)c1ccc(-c2ccc(Cl)cc2)o1 | -18.8 | . | 7.3 | . | -10.0 | 89.0*
CCCC(=O)Nc1cnc(NC(=O)C(C)C)cc1C | . | . | 12.3 | . | . | 14.0
CC(C)n1nc(CC(=O)N2C3CCC2CC(c2ccc(F)cc2)C3)c2ccccc2c1=O (stereo not drawn) | . | . | . | . | . | 7.0
COc1ccc(N2CCN(c3oc(COc4ccc(Cl)cc4)nc3C#N)CC2)cc1 | -8.0 | 24.0* | 19.0 | 48.7* | -39.8 | -44.1
CCN(CC)CCn1c(N)nc2ccccc21 | -19.8 | . | 7.5 | . | -1.8 | 12.7
Cc1cccc(Oc2ccccc2NC(=O)c2cnccn2)c1 | -17.6 | 1.8 | 13.1 | 3.7 | -1.9 | 60.9*
O=C(N=c1ccn(-c2nc3ccccc3nc2NS(=O)(=O)c2ccccc2)cc1)c1cccs1 | 5.4 | 2.1 | 49.0* | -1.1 | 9.5 | 0.3
CC1(C)S[C@H]2[C@H](NC(=O)Cc3ccccc3)C(=O)N2[C@@H]1C(=O)O | . | . | 49.4* | . | . | 19.3
Cc1cc(C)c2cc(C(c3nnnn3CC3CCCO3)N3CCCCCC3)c(=O)[nH]c2c1 (stereo not drawn) | . | . | 14.3 | . | . | -10.4
CCc1cc2cc3c(cc2nc1SCC(=O)c1ccccc1F)OCO3 | . | . | 1.7 | . | . | 56.2
CC(=O)C(C)n1c(CN2CCCCC2C)nc2c1c(=O)n(C)c(=O)n2C (stereo not drawn) | . | . | 6.5 | . | . | -3.8
CC1=CC(C)(C)N(C(=O)C(C)N2C(=O)c3ccccc3C2=O)c2c(C)cc(C)cc21 (stereo not drawn) | -9.4 | 18.0* | . | 27.9* | 0.1 | 48.8
Oc1ccc(Oc2ccc3c(C(F)(F)F)cc(C(F)(F)F)nc3n2)cc1 | 49.1* | -0.1 | 9.7 | -6.8 | 39.7* | 42.1
Oc1c(Cl)cc(CN(Cc2cc(Cl)c(O)c(Cl)c2)C2CCCCC2)cc1Cl | . | . | 44.1* | . | . | -13.4
COc1cccc(-c2cc(C(F)(F)F)nc(-n3ccc([N+](=O)[O-])n3)n2)c1 | 6.4 | . | 5.3 | 21.3* | 8.4 | 0.3
CN(C)CCCN1c2ccccc2Sc2cnccc21 | . | . | 44.9* | . | . | -15.5
COCCCN1C(=O)C(=O)/C(=C(\O)c2ccc(Cl)cc2)C1c1ccc(O)c(OC)c1 (stereo not drawn) | . | . | 16.4 | . | . | 0.9
Cc1cc(C)c2nc3c(c([C@H](O)[C@@H]4CCCCN4)c2c1)CC/C3=C\c1ccc(Cl)cc1 | . | . | 50.3* | . | . | 13.1
Clc1ccc(Nc2nc(-c3ccncc3)cs2)cc1 | 2.8 | -6.7 | 13.3 | -15.2 | 19.3 | .
CN(C)CCCN1C(=O)c2cccc3c([N+](=O)[O-])ccc(c23)C1=O | 14.0 | 4.1 | 80.1* | 1.8 | -1.2 | -66.5
O=C(NC1CCCCCCC1)C1c2ccccc2C(=O)N1Cc1cccs1 (stereo not drawn) | -1.7 | 31.0* | 2.8 | 33.2* | -27.7 | 2.1
O=C(NCCNC1CCCCCCC1)c1cccs1 | . | . | 6.6 | . | . | -8.6
Cc1ccc([N+](=O)[O-])cc1NC(=O)CN(C(=O)c1ccccc1Cl)C1CCCCC1 | 10.9 | 25.9* | 7.8 | 50.0* | -9.1 | 9.3
SMILES | NPY-Y2 PAM-ag | NPY Y2 blocker | PGE2 EP2 inh | NPY-Y1 antag | NPY-Y1 PAM-ag | EP2 modulator
N#Cc1nc(COc2ccc(Br)cc2)oc1N1CCCC1 | -49.3 | 22.3* | 8.9 | 27.3* | -23.4 | -7.3
COc1ccc2cc3c(N)c(C(=O)N4CCN(c5ccccc5)CC4)sc3nc2c1 | . | . | 10.2 | . | . | -76.5
CN1CCN(CC(=O)Nc2ccc3ccccc3c2)CC1 | . | . | 6.0 | . | . | -54.3
CNC(=S)N(CCc1c(C)[nH]c2ccc(Cl)cc12)Cc1cccs1 | 44.0* | . | 9.0 | -12.0 | 49.2* | -23.4
COc1ccc(C(C)=O)cc1CSc1nc2ccccc2c(=O)n1-c1ccccc1 | 8.5 | 11.2 | 7.0 | -0.1 | 1.8 | 64.0*
O=C(c1cccnc1)C1CCN(C(=O)C2CC(=O)N(c3ccc(F)cc3)C2)CC1 (stereo not drawn) | . | . | . | . | . | -7.9
Nc1nc(-c2ccccc2)c(N=Nc2ccccc2Cl)s1 | 79.2* | -13.9 | 9.9 | -26.9 | 94.5* | 13.3
CCOC(=O)c1c(NC(=O)CSc2nnc(C)c(C)n2)sc2c1CCCC2 | . | . | 7.4 | . | . | 25.3
NC(=O)CSc1nnc(-c2ccc3c(c2)OCO3)o1 | 7.6 | . | 6.1 | 1.8 | 5.7 | 10.9
COCCn1c(SCC(=O)NNC(=O)c2ccco2)nnc1-c1ccco1 | . | . | 6.4 | . | . | -21.0
O=C(Nc1ccccc1-c1ccccc1)c1cnccn1 | -5.1 | 4.2 | 14.3 | -0.7 | -0.3 | 66.1*!
C[C@]1(c2ccccc2)O[C@@H]2C[C@H]3[C@@H]4CCC5=CC(=O)C=C[C@@]5(C)[C@@]4(F)[C@H](O)C[C@]3(C)[C@]2(C(=O)CO)O1 | . | . | 51.4* | . | . | 1.6
CSC(=[SH+])[N-]N=C(c1ccccn1)c1ccccn1.[Cu][Br] | . | . | 107.9* | . | . | -64.1
Cn1c(C(=O)NCc2ccccn2)cc2c(=O)n(C)c3ccccc3c21 | 42.2* | -7.0 | 1.8 | -11.8 | 37.0* | -8.5
Nc1nc(-c2ccccc2)c(N=Nc2cccc3ccccc23)s1 | 96.6* | -12.6 | 4.6 | -29.2 | 110.7* | 20.9
Cc1ccc2cc(C)c3nn(CCNC(=O)c4cccnc4)c(=O)n3c2c1 | . | . | 2.3 | . | . | -8.6
Cc1cnc(C(=O)Nc2ccccc2-c2ccc(C)o2)cn1 | 55.8* | 2.9 | 9.3 | 4.0 | 100.5* | 38.5
O=C(COC(=O)c1cccc(O)c1)NCc1ccc2c(c1)OCO2 | -12.7 | . | 6.7 | . | -20.4 | -23.0
CCNC(=S)N(Cc1ccc(OC)cc1)Cc1cc2cc(OC)ccc2[nH]c1=O | . | . | 22.9 | . | . | -3.7
COC(=O)[C@@]1(Cc2ccccc2)[C@H]2c3cc(C(=O)N4CCCC4)n(Cc4ccsc4Br)c3C[C@H]2CN1C(=O)c1ccccc1 | 0.6 | 22.7* | 7.5 | 48.6* | 15.7 | 25.1
O=C(O)CCCN1C(=O)/C(=C/C=C/c2ccco2)SC1=S | -2.1 | . | 10.9 | . | 3.6 | 74.5*
COc1ccc(Oc2ccc3c(C(F)(F)F)cc(C(F)(F)F)nc3n2)cc1 | 6.4 | 1.3 | 5.0 | 11.0 | 8.6 | 6.9
CN(C)S(=O)(=O)c1ccc(-c2csc(N/N=C/c3ccco3)n2)cc1 | 13.3 | . | 47.0* | . | -31.4 | -51.2
CCCn1nnc(NC(=O)C(C)Oc2ccc(Cl)cc2Cl)n1 (stereo not drawn) | -26.3 | 1.1 | 10.4 | 4.3 | 8.7 | -26.5
c1ccc(Cn2ncc3ccccc32)cc1 | -8.0 | 1.6 | 11.3 | 0.1 | 7.7 | 34.5
CCC(C)NC(=O)CSc1nc2c(C)cccc2cc1C#N (stereo not drawn) | . | . | 14.6 | . | . | 9.3
CC1CCCCN1CC(=O)Nc1ccccc1Sc1ccccc1 (stereo not drawn) | 18.3 | 4.3 | 11.8 | 7.7 | 3.3 | 62.3*
CC1(C)C2CC[C@]3(C)C(CC=C4[C@@H]5C[C@@](C)(CO)[C@@H](O)C[C@]5(C(=O)O)CC[C@]43C)[C@@]2(C)CC[C@@H]1O (stereo partly drawn) | . | . | 16.8 | . | . | .

High-throughput results: PubChem, several laboratories
